High-throughput results: PubChem BioAssay, Broad Institute
RAD54 branch – inhibitors of human RAD54 branch migration | Q92698 | inhibition, % at 10.4 µM | AID 602329 | RAD54 Holliday junction branch migration, FAM/BHQ fluorescence | actives 0.14% (n = 360,000);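 active = mean normalized replicate activity at least 40 and at least half of replicates scoring 40 or more; inconclusive = only one of the two criteria met; inactive = mean below 40 and under half of replicates reaching 40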;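 note: inhibitors cause a drop in the FAM fluorescence signal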
Ecoli rRNA inh – inhibitors of bacterial rRNA selective over humanized ribosomes; actives 1.6% (n = 350,000); GFP signal change (wild-type ribosome), % (no concentration beside the values); E. coli WT GFP vs humanized-ribosome RFP mutants, fluorescence, 24 h; hits give low values; DMSO median 0, no signal -100;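 active = significant combined selectivity score with lowered wild-type GFP, culture density cut under 30%, mutant RFP and density less affected; inactive = any of these conditions unmet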
E-selectin induc – induces E-selectin expression in human endothelial cells; actives 0.37% (n = 260,000); HUVEC E-selectin immunofluorescence imaging; normalized: neutral wells 0, TNF-alpha wells 100; P16581; activation, % at 7.58 µM; AID 686992;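 active = mean E-selectin-positive cell signal at least 10% of the positive control, reached in at least 60% of replicates, without over 20% cell loss; inconclusive = no rule given, readout overlaps actives, possibly toxicity-flagged; inactive = the rest, including those meeting only one limit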
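System: HUVEC, human umbilical vein endothelial cells; quantity: 3,000 cells/well; buffer or medium: EGM-2 medium, gelatin-coated wells; dosing: single-point compound dose; detection: immunofluorescence imaging; evaluation: % PE-positive cells; benchmarks: TNF-alpha, DMSO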
INS-1E GSIS act – primary screen for activators of insulin secretion dependent on glucose, INS-1E cells, GLuc reporter luminescence; actives 0.61% (n = 370,000); INS-1E GLuc reporter insulin secretion, 2-3 h; activation, % at 16.6 µM;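 active = lowest replicate activation of at least 40%, so every replicate reaches that level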
RAD52 anneal inh – blocks human RAD52 DNA annealing; inhibition, % at 18.7 µM; P43351; recombinant RAD52 DNA annealing, FRET fluorescence; actives 0.46% (n = 360,000); AID 651710;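 active = every replicate showing at least 50% inhibition; inconclusive = mean inhibition at least 50% but not in every replicate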
Target sequence (P43351 whole entry, looked up): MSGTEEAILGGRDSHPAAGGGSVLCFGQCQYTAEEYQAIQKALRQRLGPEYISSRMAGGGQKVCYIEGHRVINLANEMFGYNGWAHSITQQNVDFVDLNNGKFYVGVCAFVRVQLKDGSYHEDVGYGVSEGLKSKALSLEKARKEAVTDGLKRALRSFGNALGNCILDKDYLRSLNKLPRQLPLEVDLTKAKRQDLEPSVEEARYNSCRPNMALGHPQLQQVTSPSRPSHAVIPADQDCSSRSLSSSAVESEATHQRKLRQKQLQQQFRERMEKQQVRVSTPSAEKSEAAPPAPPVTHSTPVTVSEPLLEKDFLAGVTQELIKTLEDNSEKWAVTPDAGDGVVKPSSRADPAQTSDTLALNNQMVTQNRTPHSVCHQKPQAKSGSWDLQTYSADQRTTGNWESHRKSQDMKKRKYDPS
AF4-AF9 inh – MLL-AF4/AF9 protein interaction inhibition | AlphaScreen, biotin-AF4 peptide binding to FLAG-AF9 | inhibition, % at 10 µM | actives 0.47% (n = 350,000) | AID 651704;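 active = every replicate reaching a set inhibition limit, whatever the replicate mean, cut at about 25% in these data; inconclusive = mean inhibition reaches that limit but some replicates miss it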
Rad54 DNA ctr – DNA binding artifact in Rad54 counter-screen. AID 651673. Acridine orange-DNA displacement, fluorescence polarization, 20 min. shares compounds with RAD54 branch. AC50, µM (highest dose often 35 µM). actives 8% (n = 460);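 active = signal drop giving an AC50 within twice the top valid tested concentration of each sample, actives reach about 35 µM in these data; inactive = activity opposite to expected, plus the rest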;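 note: polarization loss reports compound binding to salmon sperm DNA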
AlphaScreen intf – interferes with the AlphaScreen assay signal | AC50, µM (top dose mostly 12 µM) | AID 720494 | shares compounds with AF4-AF9 inh | AlphaScreen interference counter-screen, signal luminescence | actives 45% (n = 530); cut-off not given, nearly all actives have AC50 up to about 14 µM
RAD52 DNA ctr – counter-screen for RAD52 inhibitors: DNA binding compounds; shares compounds with RAD52 anneal inh; Salmon sperm DNA/acridine orange FP displacement; AC50, µM; actives 8% (n = 1,000); AID 652128;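 active = fitted half-maximal concentration for signal loss at or below twice the highest dose tested, in every separate run, actives reach about 64 µM in these data; inconclusive = runs disagree, or flat partial signal loss, or poor fit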
Each line names hits and unclear results; the compound was inactive in the other large screens (follow-up assays come after a bar, where shown); ! = not active in a repeat. A selection: hits, their analogues and other compounds. The true share with any hit is near 2.6%.

CN1CCC(n2nccc2N)CC1	none (no result: Ecoli rRNA inh, E-selectin induc, INS-1E GSIS act, RAD52 anneal inh, AF4-AF9 inh)
COc1ccc(C#Cc2ccc([C@H]3[C@H]4CN(C(=O)Cc5ccccc5)CCCCN4[C@H]3CO)cc2)cc1	none
CCN(CCCl)c1cc(CN(C)C)cc(NC(=O)c2ccc(C(=O)Nc3cc(CN(C)C)cc(N(CC)CCCl)c3)cc2)c1	RAD52 anneal inh 105, AF4-AF9 inh 70 (no result: RAD54 branch) | AlphaScreen intf 2.5µM | RAD52 DNA ctr inconclusive
COC(=O)[C@H]1[C@H](CO)[C@H]2Cn3c(cccc3=O)[C@@H]1N2CCc1ccccc1	none
CC(Cc1ccccc1)NCc1ccccc1O (stereo not drawn)	none
C/C=C/c1ccc([C@H]2[C@@H](CO)N3CCCCN(C(=O)Cc4ccncc4)C[C@H]23)cc1	none
Nc1ccc(CC(N)c2csc(Nc3ncccn3)n2)cc1 (stereo not drawn)	RAD52 anneal inh 87 | RAD52 DNA ctr inactive
O=c1[nH]c2ccccc2n1C1CCN(C(c2nnnn2C2CCCCC2)C2CC2)CC1 (stereo not drawn)	AF4-AF9 inh 36 | AlphaScreen intf inactive
O=C(Cc1ccccn1)N1CCCCN2[C@H](CO)[C@H](c3ccc(-c4ccccc4)cc3)[C@@H]2C1	none
Nc1ccnn1C1CCNCC1	RAD54 branch 93 (no result: Ecoli rRNA inh, E-selectin induc, INS-1E GSIS act, RAD52 anneal inh, AF4-AF9 inh) | Rad54 DNA ctr inactive
Cc1[nH]c2ccc(OCc3ccccc3)cc2c1CCN	AF4-AF9 inh 41 | AlphaScreen intf inactive
O=C(Cc1ccccn1)N1CCCCN2[C@@H](CO)[C@@H](c3ccc(Br)cc3)[C@@H]2C1	none
Cc1ccc2c(C)c3ccc4ccccc4c3c[n+]2c1	RAD52 anneal inh 93 (no result: RAD54 branch, INS-1E GSIS act) | RAD52 DNA ctr 13µM
CSCCC(c1nnnn1C1CCCCC1)N1CCC(n2c(=O)[nH]c3ccccc32)CC1 (stereo not drawn)	AF4-AF9 inh 34 | AlphaScreen intf inactive
C/C=C/c1ccc(C2[C@@H]3CN(C(=O)C4CC4)C[C@H]2N3)cc1 (stereo partly drawn)	none (no result: RAD54 branch)
COc1ccc2c(c1OC)CN1CCc3cc4c(cc3[C@H]1C2)OCO4	none (no result: Ecoli rRNA inh, E-selectin induc, INS-1E GSIS act, RAD52 anneal inh, AF4-AF9 inh)
CC1(O)CCC2C3CCC4=CC(=O)CCC4(C)C34OC4CC21C (stereo not drawn)	none
CN1CCC(N(C)c2ncnc3ccc(Br)cc23)CC1	none (no result: Ecoli rRNA inh, E-selectin induc, RAD52 anneal inh, AF4-AF9 inh)
NC(Cc1ccc(F)cc1)c1csc(Nc2ncccn2)n1 (stereo not drawn)	none
CC(=O)N1C2CN(C)CC1C2c1ccc(Br)cc1 (stereo not drawn)	none (no result: RAD54 branch, E-selectin induc, RAD52 anneal inh, AF4-AF9 inh)
CCC1CN2CCc3cc(OC)c(OC)cc3C2CC1CC1NCCc2c1[nH]c1ccc(O)cc21 (stereo not drawn)	AF4-AF9 inh inconclusive (no result: RAD54 branch) | AlphaScreen intf inactive
C[C@]12CCC3C(CC[C@H]4C[C@@H](O)CC[C@]34C)C1CC[C@@H]2OC(=O)[C@H](N)CCCCN (stereo partly drawn)	RAD54 branch 66, RAD52 anneal inh 97 (no result: Ecoli rRNA inh, E-selectin induc) | RAD52 DNA ctr inactive
C[C@]1(O)CC[C@H]2[C@@H]3CCC4=CC(=O)CC[C@]4(C)[C@@]3(F)[C@@H](O)C[C@@]21C	INS-1E GSIS act 80 (no result: E-selectin induc, AF4-AF9 inh)
Cc1ccc(-c2nc(N(C)C3CCN(C)CC3)c3ccccc3n2)cc1	RAD54 branch 96 (no result: Ecoli rRNA inh, E-selectin induc, INS-1E GSIS act, RAD52 anneal inh, AF4-AF9 inh) | Rad54 DNA ctr inactive
CCNCCNc1ccc([N+](=O)[O-])c2cccnc12	RAD54 branch 56 (no result: INS-1E GSIS act) | Rad54 DNA ctr inactive
OCCNCCc1c[nH]c2ccc(OCc3ccccc3)cc12	none
CC(N)Cc1c[nH]c2ccc(O)cc12 (stereo not drawn)	none (no result: Ecoli rRNA inh)
Nc1ccc(C2(c3ccc(N)cc3)CN3CCC2CC3)cc1	RAD54 branch 96 (no result: Ecoli rRNA inh, E-selectin induc, RAD52 anneal inh, AF4-AF9 inh) | Rad54 DNA ctr inactive
CN1CCN(c2ccc(N)cc2Cl)CC1	RAD52 anneal inh 85, AF4-AF9 inh 88 (no result: RAD54 branch, E-selectin induc) | AlphaScreen intf 5.4µM | RAD52 DNA ctr 39µM
O=C(NC1CN2CCC1CC2)c1cc(Cl)c([N+](=O)[O-])c2nc[nH]c12 (stereo not drawn)	RAD54 branch 56 (no result: Ecoli rRNA inh, RAD52 anneal inh, AF4-AF9 inh) | Rad54 DNA ctr inactive
CC(C)NC(=O)N1C[C@@H]2C(c3ccc(Br)cc3)[C@H](C1)N2CC1CC1 (stereo partly drawn)	none (no result: RAD54 branch, E-selectin induc, RAD52 anneal inh, AF4-AF9 inh)
Cc1c(P(=S)(c2ccccc2)c2ccccc2)[n+]2ccccc2n1C	RAD52 anneal inh 97!, AF4-AF9 inh 66! | AlphaScreen intf inactive | RAD52 DNA ctr inactive
COC(=O)[C@@H]1[C@@H](CO)[C@@H]2Cn3c(cccc3=O)[C@H]1N2C(=O)C1CCCC1	none
Cc1cccc(S(=O)(=O)N2[C@@H]3c4ccc(-c5ccccc5)c(=O)n4C[C@H]2[C@H](CO)[C@H]3C(=O)O)c1	none
Oc1ccc2c3c1O[C@H]1c4[nH]c5ccccc5c4C[C@@]4(O)[C@@H](C2)N(CC2CC2)CC[C@]314	none (no result: Ecoli rRNA inh, INS-1E GSIS act)
Cc1[nH]c2ccc(O)cc2c1CCN	RAD52 anneal inh 81, AF4-AF9 inh 32 (no result: Ecoli rRNA inh, INS-1E GSIS act) | RAD52 DNA ctr inactive
NC(N)=Nc1ccc2[nH]c3c(c2c1)C[C@@]1(O)[C@H]2Cc4ccc(O)c5c4[C@@]1(CCN2CC1CC1)C3O5 (stereo partly drawn)	RAD52 anneal inh 53 (no result: E-selectin induc, AF4-AF9 inh) | RAD52 DNA ctr inactive
C/C=C/c1ccc(C2[C@@H]3CN(C(=O)CN(C)C)C[C@H]2N3)cc1 (stereo partly drawn)	RAD52 anneal inh 58! (no result: RAD54 branch)
COc1ccc(-c2ccc([C@H]3[C@H](CO)N4CCCCN(C(=O)Cc5ccccc5)C[C@@H]34)cc2)cc1	none
COc1cc2c(cc1OC)-c1c(OC)c(OC)cc3c1[C@H](C2)N(C)CC3	RAD54 branch 91, RAD52 anneal inh 76 (no result: E-selectin induc) | RAD52 DNA ctr inactive
CC(=O)C1CCC2C3CCC4CC(O)CCC4(C)C3CCC12C (stereo not drawn)	none (no result: Ecoli rRNA inh, INS-1E GSIS act)
C=CCN1[C@@H]2CN(C(C)=O)C[C@H]1C2c1ccccc1 (stereo partly drawn)	none (no result: RAD54 branch, E-selectin induc, RAD52 anneal inh, AF4-AF9 inh)
O=C(Cc1cccnc1)N1CCCCN2[C@H](CO)[C@@H](c3ccc(/C=C/c4ccccc4)cc3)[C@@H]2C1	none
COc1ccc(-c2ccc3n(c2=O)C[C@H]2[C@H](CO)[C@@H](C(=O)O)[C@@H]3N2C(=O)c2ccccc2F)cc1	none
COCC#Cc1ccc([C@@H]2[C@@H](CO)N3CCCCN(C(=O)Cc4ccccn4)C[C@@H]23)cc1	none
CC(Cc1ccccc1)NCC(=O)Nc1cc(N(C)C)nc2ccccc12 (stereo not drawn)	RAD54 branch inconclusive | Rad54 DNA ctr inactive
CN1CCN(c2ccc(Cl)cc2N)CC1	none (no result: RAD54 branch, E-selectin induc)
